In ChEMBL document CHEMBL4831482 (Eur J Med Chem, 2021):
Converted amounts (≈) assume the structure as drawn. The source made the active and inactive calls. The rule behind the calls is not given here. Where a SMILES comes first, the peptide text is derived from it.

Key:
Candida albicans = assay: Antifungal activity against Candida albicans ATCC 10231 assessed as inhibition of fungal growth by CLSI method; type: functional, organism-based
Vero = assay: Cytotoxicity against African green monkey Vero cells assessed as reduction in cell viability incubated for 48 hrs by Neutral red assay; type: cell-based; settings: chlorocebus sabaeus
Outline: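 VERO monkey kidney cells seeded at 25,000 cells/well and incubated 24 h to confluency. Peptide added, then a further 48 h incubation. Viability read by neutral red uptake.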

Klebsiella pneumoniae = assay: Antibacterial activity against Klebsiella pneumoniae ATCC BAA1705 assessed as inhibition of bacterial growth by CLSI method; type: functional, organism-based
Aspergillus fumigatus = assay: Antifungal activity against Aspergillus fumigatus ATCC 1022 assessed as inhibition of fungal growth by CLSI method; type: functional, organism-based
Cryptococcus neoformans = assay: Antifungal activity against Cryptococcus neoformans ATCC 90113 assessed as inhibition of fungal growth by CLSI method; type: functional, organism-based
Enterococcus = assay: Antibacterial activity against vancomycin resistant Enterococcus ATCC MP-1 assessed as inhibition of bacterial growth by CLSI method; type: functional, organism-based
Pseudomonas aeruginosa = assay: Antibacterial activity against Pseudomonas aeruginosa ATCC 27853 assessed as inhibition of bacterial growth by CLSI method; type: functional, organism-based
Staphylococcus aureus = assay: Antibacterial activity against methicillin-resistant Staphylococcus aureus ATCC 33591 assessed as inhibition of bacterial growth by CLSI method; type: functional, organism-based
Escherichia coli = assay: Antibacterial activity against Escherichia coli ATCC 35218 assessed as inhibition of bacterial growth by CLSI method; type: functional, organism-based

Structure (SMILES)	Activity (Candida albicans)	Activity (Vero) [µg/mL]	Activity (Klebsiella pneumoniae)	Activity (Aspergillus fumigatus)	IC50 (Cryptococcus neoformans) [µg/mL]	MIC (Cryptococcus neoformans) [µg/mL]	IC50 (Enterococcus) [µg/mL]	MIC (Enterococcus) [µg/mL]	IC50 (Pseudomonas aeruginosa) [µg/mL]	IC50 (Staphylococcus aureus) [µg/mL]	MIC (Staphylococcus aureus) [µg/mL]	IC50 (Escherichia coli) [µg/mL]	MIC (Escherichia coli) [µg/mL]
Cc1ccc(-c2nc(C[C@H](N)C(=O)N[C@@H](Cc3c[nH]c4ccccc34)C(=O)N[C@@H](CCCNC(=N)N)C(=O)NCc3ccccc3)c[nH]2)cc1.Cl.Cl	inactive	> 10	inactive	inactive	3.36	5							
COC(=O)[C@H](CCCNC(=N)N)NC(=O)[C@H](Cc1c[nH]c2ccccc12)NC(=O)[C@@H](N)Cc1c[nH]c(-c2ccccc2)n1.Cl.Cl	inactive	> 10	inactive	inactive	9.23	> 20							
CCCCc1ccc(-c2nc(C[C@H](NC(=O)OC(C)(C)C)C(=O)N[C@@H](Cc3c[nH]c4ccccc34)C(=O)N[C@@H](CCCNC(=N)N)C(=O)OC)c[nH]2)cc1	inactive	> 10	inactive	inactive	1.99 (≈ 2.68 µM)	2.5 (≈ 3.36 µM)	7.82 (≈ 10.5 µM)	20 (≈ 26.9 µM)	> 20	9.29 (≈ 12.5 µM)	10 (≈ 13.4 µM)	17.9 (≈ 24 µM)	> 20
C[C@@H]1[C@H](O)[C@@H](C)/C=C/C=C/C=C/C=C/C=C/C=C/C=C/[C@H](O[C@@H]2O[C@H](C)[C@@H](O)[C@H](N)[C@@H]2O)C[C@@H]2O[C@](O)(C[C@@H](O)C[C@@H](O)[C@H](O)CC[C@@H](O)C[C@@H](O)CC(=O)O[C@H]1C)C[C@H](O)[C@H]2C(=O)O [AMPHOTERICIN B]						1.25 (≈ 1.35 µM)							
Cc1ccc(-c2nc(C[C@H](NC(=O)OC(C)(C)C)C(=O)N[C@@H](Cc3c[nH]c4ccccc34)C(=O)N[C@@H](CCCNC(=N)N)C(=O)NCc3ccccc3)c[nH]2)cc1	inactive	> 10	inactive	inactive	4.34 (≈ 5.59 µM)	5 (≈ 6.44 µM)	> 20		> 20	17.5 (≈ 22.5 µM)	20 (≈ 25.7 µM)	> 20	
COC(=O)[C@H](CCCNC(=N)N)NC(=O)[C@H](Cc1c[nH]c2ccccc12)NC(=O)[C@H](Cc1c[nH]c(-c2ccc(C)cc2)n1)NC(=O)OC(C)(C)C	inactive	> 10	inactive	inactive	7.66 (≈ 10.9 µM)	> 20							
CCc1ccc(-c2nc(C[C@H](N)C(=O)N[C@@H](Cc3c[nH]c4ccccc34)C(=O)N[C@@H](CCCNC(=N)N)C(=O)OC)c[nH]2)cc1.Cl.Cl	inactive	> 10	inactive	inactive	1.85	2.5	> 20		> 20	> 20		17.4	> 20
CCc1ccc(-c2nc(C[C@H](NC(=O)OC(C)(C)C)C(=O)N[C@@H](Cc3c[nH]c4ccccc34)C(=O)N[C@@H](CCCNC(=N)N)C(=O)OC)c[nH]2)cc1	inactive	> 10	inactive	inactive	9.66 (≈ 13.5 µM)	> 20							
COC(=O)[C@H](CCCNC(=N)N)NC(=O)[C@H](Cc1c[nH]c2ccccc12)NC(=O)[C@H](Cc1c[nH]c(-c2ccc(-c3ccccc3)cc2)n1)NC(=O)OC(C)(C)C	inactive	> 10	inactive	inactive	8.06 (≈ 10.6 µM)	> 20			> 20	16.3 (≈ 21.3 µM)	> 20	> 20	
COC(=O)[C@H](CCCNC(=N)N)NC(=O)[C@H](Cc1c[nH]c2ccccc12)NC(=O)[C@H](Cc1c[nH]c(-c2ccccc2)n1)NC(=O)OC(C)(C)C	inactive	> 10	inactive	inactive	8.85 (≈ 12.9 µM)	> 20							
COC(=O)[C@H](CCCNC(=N)N)NC(=O)[C@H](Cc1c[nH]c2ccccc12)NC(=O)[C@@H](N)Cc1c[nH]cn1.Cl.Cl (H-His-Trp-Arg-OMe)	inactive	> 10	inactive	inactive	2.41	10							
